Compounds with a hit are over-represented: about 3.9% of the library has one in this group of screens.
STAT1 activator = increases IFN-gamma driven STAT1 reporter signal; NIH 3T3 STAT1-luciferase reporter, luminescence; 100% = IFN-gamma alone, no compound; activation (% of control), % at 5.5 µM; 200,000 compounds, 2.6% hits; AID 932;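 active = activation above the screen-wide mean activation plus 3 SD, cut at about 130% in these data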;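 note: raw ratio to IFN-gamma control signal so 100% means no change and 0% no light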
STAT3 act = activators of IL-6 induced STAT3 signaling | U3A cells, IL-6 STAT3-luciferase reporter, luminescence; 100% = signal with IL-6 EC80 alone | activation (% of control), % at 5.6 µM | 190,000 compounds, 0.91% hits | AID 871;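 active = activation above the screen-wide mean of compound activation plus 3 SD, cut at about 130% in these data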;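 note: 0% = background luminescence of wells with medium and substrate only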
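Assay system – human STAT1-deficient U3A cells with stable STAT3-luciferase reporter · Also added – IL-6 (33 ng/mL) · Schedule – compound 1 h, then IL-6 6 h at 37 °C · Technique – reporter luminescence signal · Evaluation – % activation versus median of IL-6-stimulated wells · Benchmarks – IL-6-only wells as 100% reference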
APP 5'UTR act = APP 5'UTR luciferase reporter activation; AID 1276; 190,000 compounds, 1% hits; activation, % at 2 µM; SH-SY5Y APP 5'UTR luciferase reporter, luminescence; zero percent = DMSO vehicle wells;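 active = activation above a set limit, based on mean plus 3 SD of controls, cut at about 140% in these data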
Pf gamet viab = kills late stage P. falciparum gametocytes | P. falciparum stage V gametocytes, ATP luminescence, 24 h | inhibition, % at 10.9 µM | 150,000 compounds, 0.065% hits;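 active = inhibition above the mean plus 3 SD of compounds within the control limits, set per campaign, cut at about 38% in these data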;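 note: 0% = DMSO wells and 100% = medium only without gametocytes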
STAT1 inh = STAT1 signaling inhibition | NIH 3T3 STAT1-luciferase reporter, IFN-gamma, luminescence | inhibition, % at 5.5 µM | 200,000 compounds, 0.35% hits | AID 920;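 active = inhibition above a set limit, the mean inhibition across all tested compounds plus 3 SD, cut at about 34% in these data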;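 note: 0% = IFN-gamma with DMSO and 100% = IFN-gamma with 300 µM nifuroxazide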
NF-kB neuron act = raises NF-kB expression in human neuronal cells | NF-kB reporter expression; hits give high values | fold change at 12.5 µM | 190,000 compounds, 1.6% hits | AID 1239; in the data active = fold change above about 3.3
An asterisk follows results filed as active; / = not tested or not shown.

SMILES	STAT1 activator	STAT3 act	APP 5'UTR act	Pf gamet viab	STAT1 inh	NF-kB neuron act
Cc1cc(OCc2ccc(C(=O)NN=C3CCCC3)cc2)ccc1Cl	129.8*	109.9	-20.4	0.8	-33.7	1.32
CC(C)/C=C/CN1CCN(CCCc2ccccc2)C(CCO)C1 (stereo not given)	/	/	/	6.5	/	/
COCCNC(=O)/C(C#N)=C/C=C/c1ccccc1[N+](=O)[O-]	88.9	93.4	15.4	-16.6	10.8	1.42
COC(=O)Cc1c(O)ccn(CCc2c[nH]c3ccccc23)c1=O	97.7	94.2	3.4	-17.9	2.4	1.11
N/C(=N\OC(=O)Cc1ccccc1)c1cccnc1	104.2	91.8	5.1	/	-4.7	1.64
COc1ccc(C(O)Cn2cc([N+](=O)[O-])nc2C)cc1 (stereo not given)	/	/	/	7.9	/	/
Clc1cccc(-c2ccc(C=Nc3ccc(N4CCOCC4)cc3)o2)c1	97.7	114.6	2.5	/	2.6	1.19
COc1ccc(/C=C/C(=O)NC2=NCCS2)cc1OC	132.1*	101.7	13.7	7.6	-34.6	1.44
CCn1c(C(C)NC(=O)c2ccc(Cl)cc2)n[nH]c1=S (stereo not given)	96.9	91.0	-12.5	-19.0	2.1	1.22
CCC(=O)NC(c1ccccc1OC)c1ccc2cccnc2c1O (stereo not given)	95.3	84.5	-88.8	/	7.4	6.87*
Cc1ccc(Nc2nc(-c3cccs3)cs2)nc1	40.5	33.0	172.3*	12.0	64.4*	4.91*
O=C1c2ccccc2C(=O)N1CCN1CCc2ccccc21	131.9*	101.0	23.3	-32.9	-34.8	1.23
COc1ccccc1OCC(=O)Nc1ccncc1	/	/	/	4.9	/	/
COCCn1c(C)cc(C(=O)CSc2ccc(NC(C)=O)cc2)c1C	126.3	97.5	56.9	/	-28.9	0.38
COc1cc(NC(=O)c2cccc(Cl)c2)ccc1NC(=O)c1cccs1	86.7	78.5	6.0	2.1	13.0	0.85
O=C(Nc1cccc(-c2nc3ccccc3s2)c1)c1cccs1	139.7*	101.3	6.6	11.8	-45.2	1.88
COC(=O)c1ccc2nc(NC(=O)C3CCCCC3)sc2c1	124.1	107.0	141.1*	9.8	-26.1	1.57
CC1(C)CC(=O)c2sc(NC(=O)C(C)(C)C)nc2C1	120.1	118.8	29.1	10.7	-23.1	1.64
CCn1cnc2cc(NCc3ccc(C)cc3)ccc21	135.5*	100.3	87.3	/	-38.4	2.44
c1ccc(-c2ccc(-c3nc(-c4ccccn4)no3)cc2)cc1	17.6	9.7	-46.1	/	92.2*	0.3
CN1CCc2c(sc3c2C(=O)NC(c2ccccn2)N3)C1 (stereo not given)	103.5	103.2	7.8	5.5	-3.8	1.01
CCCCC(=O)Nc1ccc(N2CCCC2)cc1	97.5	92.4	1.5	-11.2	2.8	/
COc1ccc2nc3sc(C(=O)NCCN4CCc5ccccc5C4)cc3cc2c1	128.9*	107.3	-4.5	9.5	-32.5	1.92
Cc1ccc(NC(=O)CCn2cnc3ccccc3c2=O)cc1Cl	130.8*	93.2	-2.0	/	-34.4	1.24
CC(=NC1CCCCC1)C1=C(O)c2ccccc2C1=O	148.5*	110.0	132.1	/	-53.1	/
SMILES	STAT1 activator	STAT3 act	APP 5'UTR act	Pf gamet viab	STAT1 inh	NF-kB neuron act
CC(=O)Nc1cccc(OCC(=O)Nc2sccc2C(N)=O)c1	/	/	/	-14.3	/	/
CCOc1ccc(C(=O)/C=C/Nc2ccc(S(=O)(=O)N=C(N)N)cc2)cc1	130.8*	104.1	1.1	20.8	-34.5	1.36
CC1CCCCN1S(=O)(=O)c1ccc(C(=O)Nc2sccc2C(N)=O)cc1 (stereo not given)	128.6*	118.4	77.7	/	-31.5	1.27
Cc1ccc2nc(-c3ccc(NC(=O)CN4CCN(C(=O)c5ccco5)CC4)cc3)sc2c1	127.5	97.4	148.8*	/	-30.4	4.36*
Cc1cccc(-c2noc(-c3ccoc3C)n2)c1	149.9*	99.7	105.1	14.0	-53.2	2.11
CC1CCCCC1NC(=O)c1cc2ccccc2o1 (stereo not given)	102.0	111.3	9.8	/	-2.1	1.39
Cn1nnc2cc(C(=O)Nc3ccc(Cl)cc3)ccc21	132.2*	90.6	41.5	22.1	-36.8	1.48
CC(C)Oc1ccccc1/C=N/NC(=O)c1ccc(F)cc1	102.2	97.0	0.2	14.0	-2.2	1.25
COc1cc(S(=O)(=O)n2nnc3ccccc32)c(OC)cc1Cl	79.6	86.5	-5.0	/	34.7*	1.4
C=CCOC(=O)c1c(C)nc2cc3c(cc2c1C)OCO3	121.5	90.2	13.8	0.0	-24.1	1.92
Cc1ccc(SCC(=O)Nc2ccc(-c3nc4ccccc4[nH]3)cc2)cc1	132.2*	101.0	7.5	-22.9	-36.2	1.43
CCC(=O)Nc1cccc(C(=O)OCc2cccc([N+](=O)[O-])c2)c1	98.8	88.9	-6.0	-8.3	0.3	1.23
Cc1ccc(OCCCn2ccnc2)c(Br)c1	/	/	/	5.2	/	/
Cc1ccc(C)c(OCc2nc(-c3cccnc3)no2)c1	103.9	90.2	0.5	/	-4.3	0.57
C=C(C)C1CC=C(C)/C(=N/NC(=O)c2ccoc2C)C1 (stereo not given)	138.1*	97.5	29.0	-21.5	-43.4	1.27
CCOC(=O)Cc1ccc2sc(-c3ccccc3)nc2c1	138.7*	93.4	177.5*	/	-43.4	9.44*
CC(=O)c1c(C)[nH]c(C(=O)Nc2nccs2)c1C	132.9*	106.0	57.9	-3.5	-38.3	2.58
CCCCOc1ccc(-c2cc(C(=O)NNC(=S)NCC)c3ccccc3n2)cc1	45.4	27.6	153.5*	/	59.5*	4.11*
O=C(CSc1ncnc2ccccc12)c1ccco1	132.4*	101.5	146.1*	/	-35.2	5.58*
CCCCCn1cnc2c(sc3nc4c(cc32)CSC(C)(C)C4)c1=O	137.7*	124.7	91.4	14.8	-41.6	1.52
COc1ccc(NC2=Nc3ccccc3CC2)cc1	132.1*	122.4	102.3	/	-32.6	3.72*
COC(=O)c1ccccc1OCCCOc1ccc(C=O)cc1OC	134.3*	130.3	90.7	/	-37.6	1.24
O=C(CCc1ccccc1)Nc1ccccc1F	144.4*	102.2	/	4.6	-45.6	3.46*
C=CCn1c(C(C)NC(=O)c2cccc(C)c2)n[nH]c1=S (stereo not given)	95.9	98.2	12.7	-2.8	3.5	3.3*
COc1ccc(-c2nc(-c3ccc(Br)o3)no2)cc1OC	126.0	103.5	4.8	/	-29.0	1.76
O=C(COc1ccc2c(c1)CCC2)N1CCc2ccccc21	133.6*	106.3	92.7	-5.1	-36.9	2.74
COc1ccc(CC(=O)Nc2ccc3c(c2)CCC3)cc1	101.8	97.6	27.4	26.0	-2.0	1.5
Cc1ccc(-c2noc(-c3ccccc3Br)n2)cc1	133.4*	122.7	195.1*	-17.2	-36.6	5.9*
CCC(=O)Nc1ccc(NC(=O)c2ccco2)cc1	130.6*	96.2	39.6	9.1	-33.7	1.88

Bioassay records from PubChem BioAssay.
